In brackets after ≈: the same amount, converted by molar mass.

Cytochrome P450 2C9, sequence (P11712 whole entry): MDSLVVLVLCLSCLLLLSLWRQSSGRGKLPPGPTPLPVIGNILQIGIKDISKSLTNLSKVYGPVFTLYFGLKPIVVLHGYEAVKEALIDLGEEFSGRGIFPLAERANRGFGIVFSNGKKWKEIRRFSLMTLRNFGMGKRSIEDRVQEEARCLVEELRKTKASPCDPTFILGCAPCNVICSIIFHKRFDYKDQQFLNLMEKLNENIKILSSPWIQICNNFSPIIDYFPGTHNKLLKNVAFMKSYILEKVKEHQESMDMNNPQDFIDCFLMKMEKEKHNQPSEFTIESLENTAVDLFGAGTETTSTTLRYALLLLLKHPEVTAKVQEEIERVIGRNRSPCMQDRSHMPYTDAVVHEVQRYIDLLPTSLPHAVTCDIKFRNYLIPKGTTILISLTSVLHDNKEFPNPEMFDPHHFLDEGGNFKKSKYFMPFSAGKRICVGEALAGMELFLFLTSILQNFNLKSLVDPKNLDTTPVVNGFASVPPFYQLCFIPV

Test system in one data set: not listed separately
In words: Octanol-water partition coefficient, logD of the compound at pH 2 by HPLC analysis. Format: physicochemical. The note with it: read-out: logD.
As for `O=C(Cn1ccccc1=O)Nc1cc2cccccc-2c1`, the logD stood at 2.

Turning to `CN1CCN(C(=O)c2ccc3ccc(C(=O)c4ccccc4)c-3cc2)CC1`, the logD is 1.2.

Test system in the next data set: not listed separately
In words: Photostability of the compound at pH 7.1 assessed as compound degradation administered as solution irradiated with sun light and measured after 7 days by HPLC analysis. In kind it is physicochemical. The conditions noted are these: time 7 day, read-out: Drug degradation. Put shortly: (§1)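 Compound in solution was kept for 7 days under "mild" light-stress conditions, with no pH adjustment. The pH listed for each compound is the solution's own intrinsic pH. Result is % degradation of parent.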
In the case of `O=C(Cn1ccccc1=O)Nc1cc2cccccc-2c1`, the degraded at 168 h worked out at 85%.

The target of another data set is Cytochrome P450 2C19 (Homo sapiens, UniProt P33261). Description: Inhibition of CYP2C19 in human liver microsomes using mephenytoin as substrate preincubated with compound followed by NADPH addition by LC-MS/MS analysis. Format: ADME, Microsome.
Cytochrome P450 2C19, sequence (P33261 whole entry): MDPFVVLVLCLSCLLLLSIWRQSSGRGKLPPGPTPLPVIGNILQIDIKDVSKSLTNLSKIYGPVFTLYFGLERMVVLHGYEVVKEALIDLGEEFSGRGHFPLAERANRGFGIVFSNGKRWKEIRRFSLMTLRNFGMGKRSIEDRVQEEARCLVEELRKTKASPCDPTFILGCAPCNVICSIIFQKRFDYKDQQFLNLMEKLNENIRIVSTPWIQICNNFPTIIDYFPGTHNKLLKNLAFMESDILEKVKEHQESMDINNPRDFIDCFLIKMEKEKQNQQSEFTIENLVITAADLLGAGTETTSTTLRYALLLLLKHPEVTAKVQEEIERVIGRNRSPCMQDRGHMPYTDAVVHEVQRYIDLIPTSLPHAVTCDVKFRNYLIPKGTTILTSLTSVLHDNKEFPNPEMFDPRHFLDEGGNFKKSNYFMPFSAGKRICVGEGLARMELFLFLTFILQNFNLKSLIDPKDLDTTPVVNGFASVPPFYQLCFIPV
Details: not given
On to `O=C(O)c1ccc2ccc(C(=O)c3ccccc3)c-2cc1`, for which the IC50 is more than 50 µM.

For the compound `CN1CCN(C(=O)c2ccc3ccc(C(=O)c4ccccc4)c-3cc2)CC1`, the IC50 was more than 50 µM.

Another data set concerns the target Cytochrome P450 2C9 (Homo sapiens, UniProt P11712). In words: Inhibition of CYP2C9 in human liver microsomes using diclofenac as substrate preincubated with compound followed by NADPH addition by LC-MS/MS analysis. Format: ADME, Microsome.
Details: not given
Consider `O=C(O)c1ccc2ccc(C(=O)c3ccccc3)c-2cc1`, for which the IC50 is more than 50 µM.

With `CN1CCN(C(=O)c2ccc3ccc(C(=O)c4ccccc4)c-3cc2)CC1`, the IC50 turned out to be 39 µM.

The target in a further data set is Cytochrome P450 3A4 (Homo sapiens, UniProt P08684). In words: Inhibition of CYP3A4 in human liver microsomes using midazolam as substrate preincubated with compound followed by NADPH addition by LC-MS/MS analysis. In kind it is ADME, Microsome.
Cytochrome P450 3A4, sequence (P08684 whole entry): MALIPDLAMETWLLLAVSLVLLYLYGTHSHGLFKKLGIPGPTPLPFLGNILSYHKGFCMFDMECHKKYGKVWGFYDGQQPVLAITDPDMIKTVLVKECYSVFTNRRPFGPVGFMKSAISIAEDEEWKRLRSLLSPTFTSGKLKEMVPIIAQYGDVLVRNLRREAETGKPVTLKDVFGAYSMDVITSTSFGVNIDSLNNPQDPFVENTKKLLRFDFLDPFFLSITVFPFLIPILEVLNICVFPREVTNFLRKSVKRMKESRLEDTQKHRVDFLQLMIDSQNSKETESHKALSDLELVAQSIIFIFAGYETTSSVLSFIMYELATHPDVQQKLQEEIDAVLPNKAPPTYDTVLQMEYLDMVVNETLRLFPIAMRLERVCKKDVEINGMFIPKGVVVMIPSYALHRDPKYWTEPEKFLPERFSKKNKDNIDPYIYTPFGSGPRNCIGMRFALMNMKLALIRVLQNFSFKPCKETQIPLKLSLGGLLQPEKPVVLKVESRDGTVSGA
Details: not given
Take `O=C(O)c1ccc2ccc(C(=O)c3ccccc3)c-2cc1`: the IC50 was more than 50 µM.

With `CN1CCN(C(=O)c2ccc3ccc(C(=O)c4ccccc4)c-3cc2)CC1`, the IC50 was more than 50 µM.

Test system in the next data set: not listed separately
Description: Dissociation constant, pKa of the compound by dip probe absorption spectroscopy. In kind it is physicochemical.
Details: not given
In the case of `O=C(O)c1ccc2cccc-2cc1`, the pKa stood at 3.5.

On to `O=C(O)c1ccc2ccc(C(=O)c3ccccc3)c-2cc1`, for which the pKa was determined as 3.2.

Test system in a further data set: not listed separately
Description: Photostability of the compound at pH 4.0 assessed as compound degradation administered as solution irradiated with sun light and measured after 7 days by HPLC analysis. In kind it is physicochemical. The conditions noted are these: time 7 day, read-out: Drug degradation. Put shortly:
as §1
As for `O=C(O)c1ccc2cccc-2cc1`, the degraded at 168 h was less than 0.5%.

Test system in the next data set: not listed separately
In words: Lipophilicity, logP of the compound. The note with it: octanol/water; read-out: logP. In kind it is physicochemical.
Take `O=C(Cn1ccccc1=O)Nc1cc2cccccc-2c1`: the logP was 1.7.

As for `CN1CCN(C(=O)c2ccc3ccc(C(=O)c4ccccc4)c-3cc2)CC1`, the logP came out at 3.

Test system in the next data set: not listed separately
In words: Aqueous solubility of the compound at pH 2.2 incubated for 24 hrs under shaking condition by LC-UV analysis. Format: physicochemical. The note with it: aqueous medium. Put shortly:
(§2)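 The highest concentration tested was 250 μM, so results are capped at that level. Values are reported in µg/ml.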
With `O=C(Cn1ccccc1=O)Nc1cc2cccccc-2c1`, the thermodynamic solubility at 24 h worked out at 4 µg/mL (≈ 14.4 µM).

`CN1CCN(C(=O)c2ccc3ccc(C(=O)c4ccccc4)c-3cc2)CC1` displayed a solubility (thermodynamic) at 24 h of more than 90 µg/mL.

For another data set, the target named is T1, Cytochrome P450 2C8 (Homo sapiens, UniProt P10632).
T1 sequence (P10632 whole entry): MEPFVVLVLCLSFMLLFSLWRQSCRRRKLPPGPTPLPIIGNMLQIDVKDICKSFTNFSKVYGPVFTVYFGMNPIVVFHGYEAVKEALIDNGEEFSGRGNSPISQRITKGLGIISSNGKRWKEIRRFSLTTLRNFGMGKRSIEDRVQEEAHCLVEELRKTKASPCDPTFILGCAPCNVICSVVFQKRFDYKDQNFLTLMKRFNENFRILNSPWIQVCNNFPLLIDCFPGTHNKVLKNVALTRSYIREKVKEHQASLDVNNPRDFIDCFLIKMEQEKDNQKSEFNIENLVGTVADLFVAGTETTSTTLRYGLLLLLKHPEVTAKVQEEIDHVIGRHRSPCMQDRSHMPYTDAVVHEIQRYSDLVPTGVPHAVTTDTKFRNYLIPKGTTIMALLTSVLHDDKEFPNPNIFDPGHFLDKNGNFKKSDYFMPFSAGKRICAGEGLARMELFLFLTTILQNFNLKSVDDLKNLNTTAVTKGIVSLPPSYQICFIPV
In words: Inhibition of CYP2C8 in human liver microsomes using amodiaquine as substrate preincubated with compound followed by NADPH addition by LC-MS/MS analysis. In kind it is ADME, Microsome.
Details: not given
As to `O=C(O)c1ccc2ccc(C(=O)c3ccccc3)c-2cc1`, the IC50 was more than 50 µM.

`CN1CCN(C(=O)c2ccc3ccc(C(=O)c4ccccc4)c-3cc2)CC1`: the IC50 was more than 50 µM.

Test system in the next data set: not listed separately
Description: Aqueous solubility of the compound at pH 6.8 incubated for 24 hrs under shaking condition by LC-UV analysis. Format: physicochemical. The note with it: aqueous medium. Put shortly:
as §2
Consider `O=C(Cn1ccccc1=O)Nc1cc2cccccc-2c1`, for which the solubility (thermodynamic) at 24 h stood at 2 µg/mL (≈ 7.19 µM).

With `CN1CCN(C(=O)c2ccc3ccc(C(=O)c4ccccc4)c-3cc2)CC1`, the solubility (thermodynamic) at 24 h is more than 73 µg/mL.

For the next data set, the target named is Cytochrome P450 2D6 (Homo sapiens, UniProt P10635). Description: Inhibition of CYP2D6 in human liver microsomes using dextromethorphan as substrate preincubated with compound followed by NADPH addition by LC-MS/MS analysis. In kind it is ADME, Microsome.
Cytochrome P450 2D6, sequence (P10635 whole entry): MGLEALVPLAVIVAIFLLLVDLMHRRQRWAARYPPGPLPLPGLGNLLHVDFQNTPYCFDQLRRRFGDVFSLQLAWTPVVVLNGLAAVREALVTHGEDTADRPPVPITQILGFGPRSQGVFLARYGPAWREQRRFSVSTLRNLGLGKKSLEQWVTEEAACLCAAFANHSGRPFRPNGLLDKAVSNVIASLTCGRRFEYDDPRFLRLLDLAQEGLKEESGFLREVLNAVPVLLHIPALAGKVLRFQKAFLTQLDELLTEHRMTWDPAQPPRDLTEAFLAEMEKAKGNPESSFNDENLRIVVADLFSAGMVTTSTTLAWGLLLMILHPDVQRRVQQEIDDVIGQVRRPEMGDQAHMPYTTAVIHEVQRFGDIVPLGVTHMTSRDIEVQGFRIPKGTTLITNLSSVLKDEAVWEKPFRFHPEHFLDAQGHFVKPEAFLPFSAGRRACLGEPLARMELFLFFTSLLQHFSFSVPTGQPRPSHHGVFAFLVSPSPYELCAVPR
Details: not given
With `O=C(O)c1ccc2ccc(C(=O)c3ccccc3)c-2cc1`, the IC50 is more than 50 µM.

On to `CN1CCN(C(=O)c2ccc3ccc(C(=O)c4ccccc4)c-3cc2)CC1`, for which the IC50 is more than 50 µM.

Test system in the next data set: not listed separately
Description: Octanol-water partition coefficient, logD of the compound at pH 11 by HPLC analysis. Format: physicochemical. The conditions noted are these: read-out: logD.
`O=C(Cn1ccccc1=O)Nc1cc2cccccc-2c1`: the logD amounted to 1.7.

For the compound `CN1CCN(C(=O)c2ccc3ccc(C(=O)c4ccccc4)c-3cc2)CC1`, the logD was 1.2.

Test system in a further data set: not listed separately
Description: Permeability of the compound at pH 7.4 by PAMPA assay. In kind it is ADME. The note with it: read-out: permeability.
Regarding `O=C(Cn1ccccc1=O)Nc1cc2cccccc-2c1`, the Papp was 37 nm/s.

In the case of `CN1CCN(C(=O)c2ccc3ccc(C(=O)c4ccccc4)c-3cc2)CC1`, the Papp came out at 84 nm/s.

Test system in another data set: not listed separately
In words: Photostability of the compound at pH 4.1 assessed as compound degradation administered as solution irradiated with sun light and measured after 7 days by HPLC analysis. In kind it is physicochemical. The note with it: time 7 day, read-out: Drug degradation. Put shortly: as §1
With `O=C(O)c1ccc2ccc(C(=O)c3ccccc3)c-2cc1`, the degraded at 168 h is less than 0.5%.

Test system in a further data set: not listed separately
In words: Hydrolytic stability of the compound in aqueous HCl assessed as compound decomposition measured after 3 days by HPLC analysis. Format: physicochemical. The note with it: time 3 day, read-out: Drug degradation. Put shortly:
(§3)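 Compound was held for 3 days at 40 °C in 0.1 M HCl in water or in aqueous buffer at pH 7.4. Dissolution was confirmed by eye, and decomposition is reported as % loss of parent.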
In the case of `O=C(O)c1ccc2cccc-2cc1`, the degraded at 72 h was determined as 1.5%.

As to `O=C(Cn1ccccc1=O)Nc1cc2cccccc-2c1`, the degraded at 72 h was 3.5%.

Test system in another data set: not listed separately
In words: Photostability of the compound assessed as compound degradation administered as solid irradiated with sun light and measured after 7 days by HPLC analysis.
Details: not given
Consider `O=C(O)c1ccc2cccc-2cc1`, for which the degraded at 168 h was less than 0.5%.

Take `O=C(O)c1ccc2ccc(C(=O)c3ccccc3)c-2cc1`: the degraded at 168 h is less than 0.5%.

On to `O=C(Cn1ccccc1=O)Nc1cc2cccccc-2c1`, for which the degraded at 168 h is less than 0.5%.

In the case of `CN1CCN(C(=O)c2ccc3ccc(C(=O)c4ccccc4)c-3cc2)CC1`, the degraded at 168 h is less than 0.5%.

Test system in another data set: not listed separately
Description: Hydrolytic stability of the compound in aqueous buffer at pH 7.4 assessed as compound decomposition measured after 3 days by HPLC analysis. Format: physicochemical. The note with it: time 3 day, read-out: Drug degradation. Put shortly: as §3
As for `O=C(O)c1ccc2cccc-2cc1`, the degraded at 72 h was less than 0.5%.

Regarding `O=C(Cn1ccccc1=O)Nc1cc2cccccc-2c1`, the degraded at 72 h was less than 0.5%.

Test system in a further data set: not listed separately
Description: Photostability of the compound at pH 7.2 assessed as compound degradation administered as solution irradiated with sun light and measured after 7 days by HPLC analysis. The note with it: time 7 day, read-out: Drug degradation. Format: physicochemical. Put shortly: as §1
Turning to `CN1CCN(C(=O)c2ccc3ccc(C(=O)c4ccccc4)c-3cc2)CC1`, the degraded at 168 h is less than 0.5%.

Test system in another data set: not listed separately
In words: Stability of the compound at pH 7.4 assessed as half life measured after 24 hrs in presence of GSH by HPLC analysis. In kind it is physicochemical. The note with it: solution with GSH.
For `O=C(O)c1ccc2cccc-2cc1`, the half-life is more than 41.7 days.

As for `O=C(O)c1ccc2ccc(C(=O)c3ccccc3)c-2cc1`, the half-life was more than 41.7 days.

`O=C(Cn1ccccc1=O)Nc1cc2cccccc-2c1`: the half-life was more than 41.7 days.

Test system in the next data set: not listed separately
Description: Aqueous solubility of the compound at pH 4.5 incubated for 24 hrs under shaking condition by LC-UV analysis. The conditions noted are these: aqueous medium. Format: physicochemical. Put shortly:
as §2
`O=C(Cn1ccccc1=O)Nc1cc2cccccc-2c1`: the thermodynamic solubility at 24 h was 2 µg/mL (≈ 7.19 µM).

The compound `CN1CCN(C(=O)c2ccc3ccc(C(=O)c4ccccc4)c-3cc2)CC1` had a thermodynamic solubility at 24 h of 67 µg/mL (≈ 187 µM).

Test system in another data set: not listed separately
Description: Metabolic stability in human liver microsomes assessed as hepatic blood flow at 1 uM preincubated with compound followed by NADPH addition by LC-MS/MS analysis. In kind it is ADME, Microsome. The note with it: read-out: QH.
On to `O=C(Cn1ccccc1=O)Nc1cc2cccccc-2c1`, for which the hepatic extraction ratio at 1 µM is less than 0.23.

`CN1CCN(C(=O)c2ccc3ccc(C(=O)c4ccccc4)c-3cc2)CC1`: the hepatic extraction ratio at 1 µM was determined as 0.48.

The values are drawn from ChEMBL document CHEMBL5120825, “The azulene scaffold from a medicinal chemist's perspective: Physicochemical and in vitro parameters relevant for drug discovery” (Eur J Med Chem, 2022).
